Results reported in ChEMBL document CHEMBL1955811, “Inhibition of colony-stimulating-factor-1 signaling in vivo with the orally bioavailable cFMS kinase inhibitor GW2580” (Proc Natl Acad Sci U S A, 2005).
Calls of active or inactive are those of the source. The calls are words filed in the database; no cut-off is given here.

Key:
[1] = Protein binding in cell-culture media with human plasma at 3 uM; type: ADME, cell-free; conditions: read-out: PB (converted)
How it was run: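 Compound at 3 μM was added to triplicate samples and incubated 1 h at 37°C. Samples were centrifuged through a 30,000-MW filter (1,500 × g, 15 min, 4°C). Percent bound was calculated from compound concentrations in the filtrate and retentate.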

[2] = Growth inhibition of CSF1-stimulated mouse M-NFS-60 cells after 3 days by spectrophotometry; type: functional; conditions: NFS-60, 72 h
How it was run: (§1)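 Cells cultured so that added serum or growth factor gave linear growth. Compound tested as a 10- to 12-point dose-response with a top concentration of 20 μM.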

Mus musculus [3] = test: Inhibition of LPS-stimulated TNF production in CSF-1 primed mouse at 20 to 80 mg/kg, po administered 4.5 hr before LPS challenge and CSF-1 priming measured […] after LPS challenge; type: functional, organism-based
Mus musculus [4] = test: Inhibition of LPS-stimulated TNF production in CSF-1 primed mouse at 40 mg/kg, po administered 0.5 hr before LPS challenge post CSF-1 priming measured […] after LPS challenge; type: functional
Mus musculus [5] = test: Inhibition of LPS-stimulated IL-6 production in CSF-1 primed mouse at 40 mg/kg, po administered 0.5 hr before LPS challenge post CSF-1 priming measured […] after LPS challenge; type: functional
Mus musculus [6] = test: Inhibition of LPS-stimulated TNF production in mouse at 40 mg/kg, po administered 4.5 hr before LPS challenge measured […] after LPS challenge; type: functional
NFS-60 = test: Antitumor activity in mouse M-NFS-60 cells allografted in CD-1 nude mouse assessed as inhibition of tumor cell growth in peritoneal cavity at 80 mg/kg, po BID starting 1 hr before challenge for 4 days measured after 4 days; type: functional, organism-based; set-up: dose 80 mg/kg
How it was run: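 CD-1 nude female mice (22-26 g); 1 × 10^7 M-NFS-60 cells in PBS injected i.p. Oral dosing b.i.d. at 20 and 80 mg/kg as a suspension in 0.5% hydroxypropylmethylcellulose/0.1% Tween 80 (0.2 ml per mouse), starting 1 h before cell injection. Peritoneal cells recovered by cold PBS-heparin lavage on day 4 and counted by hemocytometer after crystal violet dilution. Mean ± SEM; Dunnett's test.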

PBMC [7] = test: Effect on LPS-induced IL-6 production in human PBMC at 0.03906 to 20 uM preincubated for 30 mins before LPS stimulation measured after 20 hrs by ELISA; type: functional, cell-based
Osteoclast [8] = test: Inhibition of human osteoclast degradation of bone assessed as bone slice resorbed at 1 uM after 3 days by immunocytochemistry (reference value: 26.6 +/- 4.7 %); type: functional; conditions: 72 h
[9] = molecular target: Proto-oncogene tyrosine-protein kinase LCK (Mus musculus, UniProt P06240); test: Inhibition of mouse LCK
Proto-oncogene tyrosine-protein kinase LCK, sequence (P06240 whole entry): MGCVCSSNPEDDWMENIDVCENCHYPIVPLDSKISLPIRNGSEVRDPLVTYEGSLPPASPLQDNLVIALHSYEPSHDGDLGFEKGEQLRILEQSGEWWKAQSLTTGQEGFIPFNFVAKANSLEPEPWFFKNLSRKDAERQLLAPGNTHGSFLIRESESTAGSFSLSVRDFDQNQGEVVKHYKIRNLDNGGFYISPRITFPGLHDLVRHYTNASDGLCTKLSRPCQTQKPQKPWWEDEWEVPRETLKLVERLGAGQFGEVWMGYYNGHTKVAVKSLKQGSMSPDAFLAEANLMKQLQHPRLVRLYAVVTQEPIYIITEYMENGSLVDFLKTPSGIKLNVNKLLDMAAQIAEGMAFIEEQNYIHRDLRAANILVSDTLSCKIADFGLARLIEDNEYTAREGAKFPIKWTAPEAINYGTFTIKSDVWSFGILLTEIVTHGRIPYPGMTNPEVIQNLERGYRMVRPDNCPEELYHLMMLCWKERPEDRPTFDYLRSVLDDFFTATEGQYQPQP

Mus musculus [10] = test: Inhibition of thioglycolate-induced macrophage influx into peritoneal cavity in mouse at 80 mg/kg, po BID administered 7 days before and 4 days after thioglycolate challenge; type: functional
How it was run: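 Female C3H/HEN mice (22-26 g) were dosed orally with compound suspended in 0.5% hydroxypropylmethylcellulose/0.1% Tween 80 (0.2 ml per mouse). Thioglycolate (1.5 ml) was injected i.p. on day 0. On day 4, the peritoneum was lavaged with 5 ml cold PBS containing 40 units/ml heparin, and cells were counted by hemocytometer in 0.1% crystal violet. Data are mean ± SEM; Dunnett's test.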

PBMC [11] = test: Effect on LPS-induced PGE2 production in human PBMC at 0.03906 to 20 uM preincubated for 30 mins before LPS stimulation measured after 20 hrs by ELISA; type: functional, cell-based
Macrophage = test: Effect on LPS-induced PGE2 production in CSF-1-stimulated human macrophages at 0.03906 to 20 uM preincubated for 30 mins before LPS stimulation measured after 20 hrs by ELISA; type: functional, cell-based
[12] = molecular target: Protein kinase C beta type (Homo sapiens, UniProt P05771); test: Inhibition of human PKCb1 catalytic domain after by scintillation counting
Protein kinase C beta type, sequence (P05771 whole entry, the tested form may be a part): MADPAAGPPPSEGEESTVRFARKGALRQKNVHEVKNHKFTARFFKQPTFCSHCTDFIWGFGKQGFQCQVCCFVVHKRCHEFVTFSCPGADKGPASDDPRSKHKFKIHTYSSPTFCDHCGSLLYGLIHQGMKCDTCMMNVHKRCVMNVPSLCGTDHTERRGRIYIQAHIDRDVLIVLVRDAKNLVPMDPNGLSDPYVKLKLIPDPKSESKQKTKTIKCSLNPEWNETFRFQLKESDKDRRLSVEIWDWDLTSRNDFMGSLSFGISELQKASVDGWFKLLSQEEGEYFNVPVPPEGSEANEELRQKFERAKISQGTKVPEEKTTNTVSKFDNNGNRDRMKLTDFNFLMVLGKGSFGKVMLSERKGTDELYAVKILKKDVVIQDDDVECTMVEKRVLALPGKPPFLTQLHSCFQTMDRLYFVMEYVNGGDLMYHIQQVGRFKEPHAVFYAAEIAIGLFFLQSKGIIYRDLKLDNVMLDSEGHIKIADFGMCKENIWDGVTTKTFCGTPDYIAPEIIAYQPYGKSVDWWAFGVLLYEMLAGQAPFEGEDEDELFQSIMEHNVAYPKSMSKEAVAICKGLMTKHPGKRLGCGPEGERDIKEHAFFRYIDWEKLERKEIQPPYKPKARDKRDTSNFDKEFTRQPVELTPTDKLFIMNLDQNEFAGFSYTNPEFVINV
How it was run: (§2)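 Catalytic domains of the human kinases were expressed, isolated and assayed with ATP and the appropriate substrate. Compound was tested as a 10- to 12-point dose-response up to a maximal 20 μM.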

Mus musculus [13] = test: Increase in LPS-stimulated IL-6 production in mouse at 40 mg/kg, po administered 4.5 hr before LPS challenge measured […] after LPS challenge
Rattus norvegicus = species: Rattus norvegicus; test: Inhibition of PTH-induced Wistar rat fetal long bone degradation assessed as labeled 45Ca release in to media at 1 to 10 uM after 48 hrs by liquid scintillation spectrometry; type: functional
How it was run: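 Fetal rat long bones preloaded with 45CaCl2 and incubated for 24 h. PTH and compound then added; release of labelled calcium into the medium measured 48 h later.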

[14] = molecular target: [Pyruvate dehydrogenase (acetyl-transferring)] kinase isozyme 4, mitochondrial (Homo sapiens, UniProt Q16654); test: Inhibition of human His-tagged PDHK4 using biotin-YHGHSMSDPGVSYRRR-amide as substrate after 20 mins by scintillation proximity assay; how it was run: as §2
[Pyruvate dehydrogenase (acetyl-transferring)] kinase isozyme 4, mitochondrial, sequence (Q16654 whole entry): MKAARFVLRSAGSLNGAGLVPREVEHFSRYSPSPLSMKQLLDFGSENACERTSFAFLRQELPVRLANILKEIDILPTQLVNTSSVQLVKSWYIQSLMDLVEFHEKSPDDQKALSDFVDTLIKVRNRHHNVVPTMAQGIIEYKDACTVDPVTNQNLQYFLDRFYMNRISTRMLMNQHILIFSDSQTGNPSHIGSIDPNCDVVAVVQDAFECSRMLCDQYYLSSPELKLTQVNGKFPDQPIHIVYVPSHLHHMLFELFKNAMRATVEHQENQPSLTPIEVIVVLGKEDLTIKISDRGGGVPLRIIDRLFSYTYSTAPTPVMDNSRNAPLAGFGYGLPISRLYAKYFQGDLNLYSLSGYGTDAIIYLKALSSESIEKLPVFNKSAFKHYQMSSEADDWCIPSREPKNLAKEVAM

[15] = Growth inhibition of serum-stimulated human MDA231 cells after 3 days by spectrophotometry; type: functional, cell-based; conditions: MDA-MB-231, 72 h; how it was run: as §1
HFF = test: Growth inhibition of serum-stimulated HFF after 3 days by spectrophotometry; type: cell-based; conditions: Homo sapiens, 72 h; how it was run: as §1
Mus musculus [16] = test: Inhibition of LPS-stimulated IL-6 production in mouse at 40 mg/kg, po administered 4.5 hr before LPS challenge measured […] after LPS challenge; type: functional
Mus musculus [17] = test: Toxicity in mouse M-NFS-60 cells allografted CD-1 nude mouse assessed as effect on body weight at 20 to 80 mg/kg, po BID starting 1 hr before challenge for 4 days; type: organism-based; set-up: dose 20-80 mg/kg, route oral; conditions: in vivo
How it was run: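 Female CD-1 nude mice (22-26 g) received 1 × 10^7 M-NFS-60 cells in PBS i.p. Oral dosing b.i.d. in 0.5% HPMC/0.1% Tween 80 began 1 h before cell injection. Body weight was taken at kill on day 4.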

Mus musculus [18] = test: Inhibition of LPS-stimulated TNF production in mouse at 20 to 80 mg/kg, po administered 4.5 hr before LPS challenge and measured […] after LPS challenge; type: functional, organism-based
Osteoclast [19] = test: Inhibition of human osteoclast degradation of bone assessed as bone slice resorbed at 10 uM after 3 days by immunocytochemistry (reference value: 26.6 +/- 4.7 %); type: functional; conditions: 72 h
[20] = test system: Peritoneal macrophage cell; test: Effect on LPS-induced TNF production in mouse intraperitoneal macrophages pretreated with CSF-1 at 0.03906 to 20 uM compound incubated for 30 mins before LPS stimulation measured after 20 hrs by ELISA; type: functional, cell-based
Monocyte [21] = test: Effect on LPS-induced PGE2 production in human monocytes at 0.03906 to 20 uM preincubated for 30 mins before LPS stimulation measured after 20 hrs by ELISA; type: functional, cell-based
Monocyte [22] = test: Growth inhibition of CSF-1-stimulated freshly isolated human monocytes after 3 days by spectrophotometry; type: functional, cell-based; conditions: 120 h, in the assay text read “after 5 days” for “after 3 days”; how it was run: as §1

## COc1ccc(COc2ccc(Cc3cnc(N)nc3N)cc2OC)cc1 [GW632580X]
[1]
  fraction unbound at 3 µM: 0.02
[2]
  IC50: 0.33 µM
Mus musculus [3]
  inhibition: Active
Mus musculus [4]
  inhibition in vivo at 40 mg/kg: 63%
Mus musculus [5]
  inhibition in vivo at 40 mg/kg: -6%
Mus musculus [6]
  inhibition in vivo at 40 mg/kg: 42%
NFS-60
  growth inhibition (GI): Active
PBMC [7]
  Activity: inactive
Osteoclast [8]
  bone resorption (%) at 1 µM: 3.3%
[9]
  IC50: > 10 µM
Mus musculus [10]
  inhibition in vivo at 80 mg/kg: 45%
PBMC [11]
  Activity: inactive
Macrophage
  Activity: inactive
[12]
  IC50: > 13 µM
Mus musculus [13]
  Activity: Active
Rattus norvegicus
  inhibition: Active
[14]
  IC50: > 28 µM
[15]
  IC50: > 30 µM
HFF
  IC50: > 30 µM
Mus musculus [16]
  inhibition in vivo at 40 mg/kg: -28%
Mus musculus [17]
  Activity: Non-toxic
Mus musculus [18]
  inhibition: Active
Osteoclast [19]
  bone resorption (%) at 10 µM: 1.2%
[20]
  Activity: inactive
Monocyte [21]
  Activity: inactive
Monocyte [22]
  IC50: 0.47 µM
